The array DNA melting data of Ke et al. (doi:10.1101/2024.01.08.574731)

Columns and labels:
[1] = melting temperature; fluorescence melt of hairpins on a sequencing array, two-state fit, raised by 9.35 °C to match UV melts; conditions: sodium 0.088 M
How it was run: (§1)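 To match UV melts, fitted temperatures were raised by 9.35 °C. These fits were bootstrapped two-state models that gave melting temperature and folding enthalpy, combined by inverse variance over four replicates. The input was normalised Cy3 fluorescence of library hairpins with annealed Cy3 and quencher oligos on a sequenced MiSeq flow cell, imaged in 50 mM Na-HEPES pH 8.0, 25 mM NaCl in 2.5 °C steps up to 60 °C.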

[2] = folding enthalpy; higher = less favourable; fluorescence melt of hairpins on a sequencing array, two-state fit; conditions: sodium 0.088 M
How it was run: as §1

| Sequence | Tm [1] | folding enthalpy [2] |
| --- | --- | --- |
| GATCAATGAGTTGATC ((((((....)))))) | 48.4 °C | -37.1 kcal/mol |
| GGCCTACCGAAAGGTGCC (((..(((....)))))) | 46.7 °C | -20.7 kcal/mol |
| GATCACAAAGTGATC ((((((...)))))) | 61 °C | -38.2 kcal/mol |
| GATCACTCAGTGATC ((((((...)))))) | 58.3 °C | -35.5 kcal/mol |
| GCGATATATCGC ((((....)))) | 55.6 °C | -25.9 kcal/mol |
| GCAGCCGGAAACGGTTGC (((.(((....))).))) | 64.8 °C | -50.1 kcal/mol |
| GCAGTGCGAAAGCATCGC ((..(((....)))..)) | 55.2 °C | -14.9 kcal/mol |
| GGGCTAGGAAACTGGTCC ((.(.((....)).).)) | 41 °C | -33.6 kcal/mol |
| GGCCCCACGAAAGTGGCC (((..(((....)))))) | 44.7 °C | -11.8 kcal/mol |
| GCTAGACGAAAGTCCAGC (((.(((....))).))) | 47.6 °C | -24.9 kcal/mol |
| GCCACGCGAAAGCGGAGC ((..(((....)))..)) | 54.4 °C | -17.1 kcal/mol |
| GGGTAGAAATACCC (((((....))))) | 47.9 °C | -23.1 kcal/mol |
| GCCAGACGAAAGTCGGC (((.(((....)))))) | 66.6 °C | -27.6 kcal/mol |
| GATCTGCTGACAGATC ((((((....)))))) | 50.5 °C | -39.7 kcal/mol |
| GATCTACGTGTAGATC ((((((....)))))) | 55.2 °C | -48.5 kcal/mol |
| GTGTGCGGAAACGTACAC ((((.((....)).)))) | 56.2 °C | -40.2 kcal/mol |
| GGAGTCGCGAAAGCGTCC (((..(((....)))))) | 34.1 °C | -12.3 kcal/mol |
| GCCTTGCGAAAGCCTGGC (((..((....))..))) | 53.9 °C | -18.7 kcal/mol |
| GCTTTTCGAAAGAACAGC (((.(((....))).))) | 42.8 °C | -31.8 kcal/mol |
| GCCTTGGGAAACCGAGGC ((((.((....)).)))) | 56.6 °C | -39.8 kcal/mol |
| GGTACTCGAAAGAGACC (((.(((....)))))) | 43.1 °C | -23.6 kcal/mol |
| GATCCGAGAACGGATC ((((((....)))))) | 54.5 °C | -37.4 kcal/mol |
| CGTCCGGAAACGGCCACG ((((((....)))..))) | 33.1 °C | -13 kcal/mol |
| GGCCAAGGAAACTTAGCC (((.(((....))).))) | 36.3 °C | -24.7 kcal/mol |

| Sequence | Tm [1] | folding enthalpy [2] |
| --- | --- | --- |
| GGAGATGGAAACGTCTCC (((((.(....).))))) | 49.5 °C | -36.9 kcal/mol |
| GGTCCGGGAAACCGGGTC (..((((....))))..) | 47.6 °C | -12.7 kcal/mol |
| GGCGACGAAAGTCTCGCC ((((((....)))..))) | 55.2 °C | -25.7 kcal/mol |
| GATCAGCTCCTGATC ((((((...)))))) | 50 °C | -43.2 kcal/mol |
| GCGGCGGGAAACCGCCAC (.(((((....))))).) | 52.6 °C | -10.5 kcal/mol |
| GGCACCGGAAACGACGCC (((..((....))..))) | 42 °C | -29.9 kcal/mol |
| GGACGGCCGAAAGGCTCC (((..(((....)))))) | 34.1 °C | -10.8 kcal/mol |
| GTTCACGAAAGTGGCAAC ((((((....)))..))) | 31.4 °C | -8.43 kcal/mol |
| GAAGTGACGAAAGTCTTC (((..(((....)))))) | 27.8 °C | -8.64 kcal/mol |
| AGCAAGAAATTGCT (((((....))))) | 39.3 °C | -16 kcal/mol |
| GATCGCCCGCGCGATC ((((((....)))))) | 66.3 °C | -30.6 kcal/mol |
| GGGCTGGCGAAAGCCCCC (((..(((....)))))) | 52.1 °C | -12.9 kcal/mol |
| GCGATGGTTCGC ((((....)))) | 49.8 °C | -24.5 kcal/mol |
| GGAACCGAAAGGTAGTCC ((((((....)))..))) | 29.8 °C | -12 kcal/mol |
| GTGCGTCCGAAAGGACAC (((..(((....)))))) | 60.4 °C | -9.8 kcal/mol |
| GCCCGTCGAAAGACCGGC (((.(((....))).))) | 52.6 °C | -38.4 kcal/mol |
| GGCCGCACGAAAGTGGCC (((..(((....)))))) | 58.9 °C | -26.5 kcal/mol |
| GCTGGCCGAAAGGCAAGC (((.(((....))).))) | 68.9 °C | -25.5 kcal/mol |
| GCGGTACACCGC ((((....)))) | 59.1 °C | -40.4 kcal/mol |
| GGCCCTGGAAACAAGGCC ((((.((....)).)))) | 48.3 °C | -36.7 kcal/mol |
| GGTCACGGAAACGTGATC (.(((((....))))).) | 53 °C | -30.4 kcal/mol |
| GAGTTCCGAAAGGAGCTC (((.(((....))).))) | 57.1 °C | -37 kcal/mol |
| GCTACTGGAAACAGTGGC ((.((((....)))).)) | 51.7 °C | -38.3 kcal/mol |
| GCTAAGCGAAAGCATGGC ((.(.((....)).).)) | 39.7 °C | -20.1 kcal/mol |

| Sequence | Tm [1] | folding enthalpy [2] |
| --- | --- | --- |
| GATAAGGGAAACCTTGTC ((.((((....)))).)) | 37.9 °C | -20.7 kcal/mol |
| GCATCCGAAAGGAATTGC ((((((....)))..))) | 36.9 °C | -20.2 kcal/mol |
| GATCCCCTGGGGGATC ((((((....)))))) | 66.6 °C | -36.4 kcal/mol |
| GACCGCGGAAACACGGCC (.(((.(....).))).) | 37 °C | -22.2 kcal/mol |
| GCGTACGGACGC ((((....)))) | 52.9 °C | -29.5 kcal/mol |
| GATCGCACGGCGATC ((((((...)))))) | 69.3 °C | -33 kcal/mol |
| GATGAGAAATCATC (((((....))))) | 39.8 °C | -20.6 kcal/mol |
| GTCGGGCGAAAGCCAGAC (((.(((....))).))) | 65.2 °C | -30 kcal/mol |
| GGACAGGGAAACCTATCC (((.(((....))).))) | 32.6 °C | -19.3 kcal/mol |
| GAGGTCCGAAAGGAACTC (((.(((....))).))) | 61.5 °C | -40.6 kcal/mol |
| GCGACTATTCGC ((((....)))) | 47.4 °C | -19.3 kcal/mol |
| GTCTGCGAAAGCATTGAC ((((((....)))..))) | 40.2 °C | -14 kcal/mol |
| GAGACCGAAAGGTATCTC ((((((....)))..))) | 53 °C | -24 kcal/mol |
| GCTGTCGAAAGACTTAGC ((((((....)))..))) | 43 °C | -19.9 kcal/mol |
| GATCCCCGAAAGGGTATC (((.(((....))).))) | 42.2 °C | -21.1 kcal/mol |
| GCGGCGCGAAAGCCCTGC ((.(.((....)).).)) | 45.6 °C | -18.3 kcal/mol |
| GATGACGAAAGTCACATC ((((((....)))..))) | 29.2 °C | -8.72 kcal/mol |
| GCGATCGAAAGATAGCGC ((((((....)))..))) | 55.5 °C | -30.8 kcal/mol |
| GTCCGCGAAAGCGATGAC ((((((....)))..))) | 38.3 °C | -15.9 kcal/mol |
| GCTACGCGAAAGCGATGC ((..(((....)))..)) | 50 °C | -18.3 kcal/mol |
| GTTGTAGGAAACTGCAAC ((((.((....)).)))) | 46.9 °C | -17.8 kcal/mol |
| GCAGAACCGAAAGGTTGC (((..(((....)))))) | 44.5 °C | -17.1 kcal/mol |
| GATCTTCCTAAAGATC ((((((....)))))) | 43.7 °C | -31.7 kcal/mol |
| GGCTATGCGAAAGCAGCC (((..(((....)))))) | 55.6 °C | -27.3 kcal/mol |

| Sequence | Tm [1] | folding enthalpy [2] |
| --- | --- | --- |
| GATCTATTGTAGATC ((((((...)))))) | 41 °C | -22.8 kcal/mol |
| GCGTTTTTACGC ((((....)))) | 55.2 °C | -26.9 kcal/mol |
| GCTAGGGGAAACTCTAGC (((((.(....).))))) | 47.7 °C | -34.8 kcal/mol |
| GCAACGCGAAAGCATTGC ((((.((....)).)))) | 59.7 °C | -27.3 kcal/mol |
| GCAATGCGAAAGCAACGC ((..(((....)))..)) | 40.2 °C | -14.4 kcal/mol |
| GATCTACTGTAGATC ((((((...)))))) | 41.1 °C | -36.8 kcal/mol |
| GCGAGGACTCGC ((((....)))) | 56.1 °C | -31.9 kcal/mol |
| GACGCTCCGAAAGGAGTC (((..(((....)))))) | 34.5 °C | -9.32 kcal/mol |
| GCCGCCCCGAAAGGGGGC (((..(((....)))))) | 67.5 °C | -6.87 kcal/mol |
| GAAAGCCGAAAGGCTTC (((.(((....)))))) | 50.2 °C | -9.06 kcal/mol |
| GCACCTCGAAAGAGATGC (((.(((....))).))) | 50.6 °C | -40.3 kcal/mol |
| GCATGCGGAAACACATGC (((((.(....).))))) | 49.7 °C | -42 kcal/mol |
| GACTAGACGAAAGTCGTC (((..(((....)))))) | 38.9 °C | -13 kcal/mol |
| GCGTAGCGAAAGCTCAGC ((..(((....)))..)) | 46 °C | -10.8 kcal/mol |
| GAACTAGGAAACCAGTTC (((((.(....).))))) | 33.9 °C | -28.3 kcal/mol |
| GTCCACGAAAGTGTGAC ((((((....))).))) | 50.4 °C | -22.4 kcal/mol |
| GAAATCACGAAAGTGTTC (((..(((....)))))) | 20.8 °C | -9 kcal/mol |
| GAAGCCGAAAGGCCTTC ((((((....))).))) | 48.8 °C | -16.2 kcal/mol |
| GATCTCTTGTGAGATC ((((((....)))))) | 53.1 °C | -48.6 kcal/mol |
| ACGGGGAAACCCGT (((((....))))) | 65.1 °C | -17.3 kcal/mol |
| GTTGCAGGAAACTGTAAC (((.(((....))).))) | 45.8 °C | -29.8 kcal/mol |
